Active and inactive are the calls of the source. No cut-off for these calls is given here.
Legend:
Type in all cases: cell-based
[1] = target: Transient receptor potential cation channel subfamily V member 1 (Homo sapiens) (UniProt Q8NER1); assay: Activation of human TRPV1 expressed in BEAS-2B cells assessed as induction of calcium influx at 100 uM by fluro 4-AM dye-based fluorescence assay
Outline: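 TRPV1-overexpressing BEAS-2B cells are loaded with Fluo 4-Direct/LHC-9 at room temperature, washed into LHC-9 containing probenecid and Trypan Red, and incubated 30 min at 37 °C. Test solution is made at 3× in LHC9. Fluorescence is followed 1 min at 37 °C. Max ΔF/s relative to medium is expressed as % of the response to 10 μM capsaicin. Minimum triplicate.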

[2] = target: Transient receptor potential cation channel subfamily M member 8 (Homo sapiens) (UniProt Q7Z2W7); assay: Activation of human TRPM8 expressed in HEK293 cells assessed as induction of calcium influx at 100 uM by fluro 4-AM dye-based fluorescence assay
Chain of Transient receptor potential cation channel subfamily M member 8 (Homo sapiens) (Q7Z2W7 whole entry, looked up): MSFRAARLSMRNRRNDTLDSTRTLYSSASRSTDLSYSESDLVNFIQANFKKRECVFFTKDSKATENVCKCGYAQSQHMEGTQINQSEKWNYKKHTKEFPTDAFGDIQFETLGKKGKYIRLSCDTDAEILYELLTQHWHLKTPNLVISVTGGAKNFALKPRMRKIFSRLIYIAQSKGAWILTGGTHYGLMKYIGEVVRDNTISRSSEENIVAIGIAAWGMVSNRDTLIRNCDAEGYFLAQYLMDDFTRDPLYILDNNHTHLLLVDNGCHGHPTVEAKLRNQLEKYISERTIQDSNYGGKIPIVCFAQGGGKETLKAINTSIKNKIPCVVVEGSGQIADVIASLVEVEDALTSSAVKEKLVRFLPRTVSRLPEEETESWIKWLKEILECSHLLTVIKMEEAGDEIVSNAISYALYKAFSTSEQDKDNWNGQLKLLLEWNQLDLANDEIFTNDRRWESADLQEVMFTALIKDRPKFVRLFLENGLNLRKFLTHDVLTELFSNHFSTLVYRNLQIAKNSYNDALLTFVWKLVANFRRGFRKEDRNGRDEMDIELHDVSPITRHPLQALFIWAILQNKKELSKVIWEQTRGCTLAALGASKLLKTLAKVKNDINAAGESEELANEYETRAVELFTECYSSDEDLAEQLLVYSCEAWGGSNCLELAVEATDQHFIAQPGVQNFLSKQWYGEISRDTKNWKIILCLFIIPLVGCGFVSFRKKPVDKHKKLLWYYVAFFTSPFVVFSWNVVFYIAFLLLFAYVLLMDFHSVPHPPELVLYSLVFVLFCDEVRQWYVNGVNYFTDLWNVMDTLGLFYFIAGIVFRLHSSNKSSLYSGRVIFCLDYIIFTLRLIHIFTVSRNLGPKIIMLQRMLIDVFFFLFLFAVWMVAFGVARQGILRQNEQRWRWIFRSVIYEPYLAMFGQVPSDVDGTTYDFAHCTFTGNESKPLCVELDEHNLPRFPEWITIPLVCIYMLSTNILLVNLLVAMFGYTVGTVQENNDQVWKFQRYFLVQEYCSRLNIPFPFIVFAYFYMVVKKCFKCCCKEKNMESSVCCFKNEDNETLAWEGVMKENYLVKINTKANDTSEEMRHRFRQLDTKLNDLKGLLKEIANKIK
Outline: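 Uses the same HEK-293 stable-line culture and Fluo 4-AM loading (1 h, 37 °C), followed by the probenecid/Trypan Red LHC-9 wash and 30 min equilibration at 37 °C. Treatment is made at 3× in LHC9. Max ΔF/s is read over 1 min at 37 °C, normalized to medium-only and given as % of the 25 μM icilin control. Three or more replicates.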

[3] = target: Transient receptor potential cation channel subfamily V member 4 (Homo sapiens) (UniProt Q9HBA0); assay: Activation of human TRPV4 expressed in HEK293 cells assessed as induction of calcium influx at 100 uM by fluro 4-AM dye-based fluorescence assay
Chain of Transient receptor potential cation channel subfamily V member 4 (Homo sapiens) (Q9HBA0 whole entry): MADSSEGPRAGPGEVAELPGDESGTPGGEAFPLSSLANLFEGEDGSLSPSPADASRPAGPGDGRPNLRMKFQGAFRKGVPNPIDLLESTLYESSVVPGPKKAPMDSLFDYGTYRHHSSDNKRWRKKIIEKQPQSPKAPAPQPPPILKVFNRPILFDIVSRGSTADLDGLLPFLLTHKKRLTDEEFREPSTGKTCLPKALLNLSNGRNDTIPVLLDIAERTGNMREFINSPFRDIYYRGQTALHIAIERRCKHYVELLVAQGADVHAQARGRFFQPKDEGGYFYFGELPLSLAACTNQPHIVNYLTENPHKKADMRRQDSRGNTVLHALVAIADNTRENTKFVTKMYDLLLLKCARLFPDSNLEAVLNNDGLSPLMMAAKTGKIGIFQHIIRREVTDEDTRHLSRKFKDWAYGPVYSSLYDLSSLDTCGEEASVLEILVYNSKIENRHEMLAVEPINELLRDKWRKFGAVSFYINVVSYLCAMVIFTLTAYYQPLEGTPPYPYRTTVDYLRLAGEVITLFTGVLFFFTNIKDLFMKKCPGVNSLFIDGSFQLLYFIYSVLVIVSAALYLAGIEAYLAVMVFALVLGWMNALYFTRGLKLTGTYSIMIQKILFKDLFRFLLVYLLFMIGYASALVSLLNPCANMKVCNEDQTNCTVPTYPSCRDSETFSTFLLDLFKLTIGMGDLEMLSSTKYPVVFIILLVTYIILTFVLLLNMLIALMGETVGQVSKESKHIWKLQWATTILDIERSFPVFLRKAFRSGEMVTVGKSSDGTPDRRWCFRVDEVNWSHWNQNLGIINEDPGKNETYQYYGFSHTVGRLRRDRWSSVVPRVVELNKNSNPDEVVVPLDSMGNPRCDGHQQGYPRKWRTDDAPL
Outline: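 HEK-293 stable overexpressors on gelatin-coated plates are loaded with Fluo 4-AM (1 h, 37 °C), then given probenecid/Trypan Red LHC-9 and 30 min at 37 °C. Treatments are prepared at 3× in LHC9, with 1-min monitoring at 37 °C. Max ΔF/s versus medium only is given as % of the 30 nM GSK1016790A control. Three replicates minimum.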

[4] = target: Transient receptor potential cation channel subfamily A member 1 (Homo sapiens, UniProt O75762); assay: Activation of human TRPA1 expressed in HEK293 cells assessed as induction of calcium influx at 100 uM by fluro 4-AM dye-based fluorescence assay; conditions: hek293, 100 µM
Chain of Transient receptor potential cation channel subfamily A member 1 (O75762 whole entry): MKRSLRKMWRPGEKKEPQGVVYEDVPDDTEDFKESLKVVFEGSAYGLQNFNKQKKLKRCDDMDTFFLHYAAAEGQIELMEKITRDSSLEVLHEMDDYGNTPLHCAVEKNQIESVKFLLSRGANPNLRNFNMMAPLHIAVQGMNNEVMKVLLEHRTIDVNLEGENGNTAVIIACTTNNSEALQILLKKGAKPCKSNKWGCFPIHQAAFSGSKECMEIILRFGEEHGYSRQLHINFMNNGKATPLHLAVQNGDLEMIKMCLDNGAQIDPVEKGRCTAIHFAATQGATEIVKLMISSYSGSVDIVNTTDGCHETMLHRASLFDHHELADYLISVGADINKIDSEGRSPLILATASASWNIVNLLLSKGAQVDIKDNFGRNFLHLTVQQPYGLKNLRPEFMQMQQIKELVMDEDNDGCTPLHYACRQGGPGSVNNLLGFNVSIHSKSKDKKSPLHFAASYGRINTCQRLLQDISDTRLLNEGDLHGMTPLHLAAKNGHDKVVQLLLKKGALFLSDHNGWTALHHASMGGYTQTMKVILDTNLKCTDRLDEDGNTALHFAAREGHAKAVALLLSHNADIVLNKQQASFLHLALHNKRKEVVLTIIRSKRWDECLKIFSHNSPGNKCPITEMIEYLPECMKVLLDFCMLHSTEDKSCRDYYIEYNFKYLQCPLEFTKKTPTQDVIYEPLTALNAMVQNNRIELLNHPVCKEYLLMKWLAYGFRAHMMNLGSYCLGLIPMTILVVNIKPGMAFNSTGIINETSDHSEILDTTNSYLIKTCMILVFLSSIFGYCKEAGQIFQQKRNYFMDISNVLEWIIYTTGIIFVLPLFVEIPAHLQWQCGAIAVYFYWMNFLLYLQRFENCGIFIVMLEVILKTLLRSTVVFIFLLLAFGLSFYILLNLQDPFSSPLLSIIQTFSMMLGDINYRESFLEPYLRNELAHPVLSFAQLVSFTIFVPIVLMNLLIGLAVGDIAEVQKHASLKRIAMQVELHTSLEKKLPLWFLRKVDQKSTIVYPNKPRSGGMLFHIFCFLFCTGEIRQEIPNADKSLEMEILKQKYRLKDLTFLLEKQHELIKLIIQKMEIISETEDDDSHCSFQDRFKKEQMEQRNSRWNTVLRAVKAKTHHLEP
Outline: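 Stable HEK-293 line grown to confluence on gelatin-coated wells (DMEM:F12, 5% FBS, geneticin 300 μg/mL). Cells loaded 1 h at 37 °C with Fluo 4-Direct/LHC-9, washed into LHC-9 with 1 mM probenecid and Trypan Red, then held 30 min at 37 °C. Compound added at 3× in calcium assay buffer. Fluorescence read 1 min at 37 °C as max ΔF/s versus medium only, expressed as % of 250 μM 2,4-ditert-butylphenol response. At least three replicates.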

[5] = target: T1, Transient receptor potential cation channel subfamily V member 3 (Homo sapiens) (UniProt Q8NET8); assay: Activation of human TRPV3 expressed in HEK293 cells assessed as induction of calcium influx at 100 uM by fluro 4-AM dye-based fluorescence assay
T1 sequence (whole entry): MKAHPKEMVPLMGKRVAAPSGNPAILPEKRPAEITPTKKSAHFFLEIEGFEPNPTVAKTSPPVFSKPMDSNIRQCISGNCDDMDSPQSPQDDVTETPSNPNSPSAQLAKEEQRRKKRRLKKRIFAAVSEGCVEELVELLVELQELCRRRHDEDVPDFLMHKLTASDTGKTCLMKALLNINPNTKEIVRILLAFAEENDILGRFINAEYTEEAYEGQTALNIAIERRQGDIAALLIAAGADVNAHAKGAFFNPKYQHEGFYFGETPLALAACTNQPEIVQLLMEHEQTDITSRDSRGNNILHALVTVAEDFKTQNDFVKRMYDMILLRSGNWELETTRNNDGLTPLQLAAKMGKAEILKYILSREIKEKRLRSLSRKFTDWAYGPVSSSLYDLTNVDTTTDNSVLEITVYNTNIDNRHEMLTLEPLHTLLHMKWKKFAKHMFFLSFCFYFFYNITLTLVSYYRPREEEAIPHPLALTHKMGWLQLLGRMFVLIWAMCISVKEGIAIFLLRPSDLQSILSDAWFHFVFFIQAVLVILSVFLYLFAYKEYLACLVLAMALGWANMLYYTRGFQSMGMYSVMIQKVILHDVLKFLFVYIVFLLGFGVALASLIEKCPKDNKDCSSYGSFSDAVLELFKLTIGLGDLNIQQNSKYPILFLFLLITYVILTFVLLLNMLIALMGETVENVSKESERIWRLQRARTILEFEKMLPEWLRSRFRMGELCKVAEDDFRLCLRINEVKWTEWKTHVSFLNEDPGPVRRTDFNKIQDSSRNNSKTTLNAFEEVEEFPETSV
Outline: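 Confluent HEK-293 cells stably expressing the channel are dye-loaded 1 h at 37 °C, washed, and equilibrated 30 min at 37 °C in LHC-9 with 1 mM probenecid. Compounds are dosed at 3× in calcium assay buffer. The 1-min read at 37 °C gives max ΔF/s over medium, reported as % of the 300 μM carvacrol agonist control. At least three replicates.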

Chain of Transient receptor potential cation channel subfamily V member 1 (Homo sapiens) (Q8NER1 whole entry): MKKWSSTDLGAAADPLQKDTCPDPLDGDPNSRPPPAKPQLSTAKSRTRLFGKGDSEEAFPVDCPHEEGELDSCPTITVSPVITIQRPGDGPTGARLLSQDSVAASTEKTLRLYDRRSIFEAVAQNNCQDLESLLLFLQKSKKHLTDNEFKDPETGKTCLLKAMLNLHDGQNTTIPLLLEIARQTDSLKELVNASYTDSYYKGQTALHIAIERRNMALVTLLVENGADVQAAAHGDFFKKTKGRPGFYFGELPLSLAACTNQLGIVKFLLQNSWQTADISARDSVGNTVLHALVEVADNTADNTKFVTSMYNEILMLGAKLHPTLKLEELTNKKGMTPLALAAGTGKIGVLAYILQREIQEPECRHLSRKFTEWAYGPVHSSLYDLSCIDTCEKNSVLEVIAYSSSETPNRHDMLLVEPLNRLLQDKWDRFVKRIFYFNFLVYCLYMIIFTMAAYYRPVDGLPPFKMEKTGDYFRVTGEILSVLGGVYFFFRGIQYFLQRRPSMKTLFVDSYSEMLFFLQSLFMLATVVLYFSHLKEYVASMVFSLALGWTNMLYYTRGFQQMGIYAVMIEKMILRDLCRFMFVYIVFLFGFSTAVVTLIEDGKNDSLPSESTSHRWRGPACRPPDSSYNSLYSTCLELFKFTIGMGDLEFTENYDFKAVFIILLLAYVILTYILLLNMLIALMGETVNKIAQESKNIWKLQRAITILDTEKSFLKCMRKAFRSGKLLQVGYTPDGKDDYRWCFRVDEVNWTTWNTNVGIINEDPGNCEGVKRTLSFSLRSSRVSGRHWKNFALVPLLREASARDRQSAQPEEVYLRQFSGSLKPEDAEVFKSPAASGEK

CC(C)C[C@@H]1NC(=O)[C@@H](CC(C)C)OC(=O)CCNC(=O)[C@H](Cc2ccc(O)cc2)NC(=O)[C@H](CC(C)C)OC1=O
Activity [1]: inactive | Activity [2]: Active | Activity [3]: inactive | Activity [4]: Active | Activity [5]: inactive

CC(C)C[C@@H]1NC(=O)[C@@H](CC(C)C)OC(=O)CCNC(=O)[C@H](Cc2ccccc2)NC(=O)[C@H](CC(C)C)OC1=O
Activity [1]: inactive | Activity [2]: Active | Activity [3]: inactive | Activity [4]: Active | Activity [5]: inactive

From ChEMBL document CHEMBL4052592, “Identification of Cyclic Depsipeptides and Their Dedicated Synthetase from Hapsidospora irregularis” (J Nat Prod, 2017)
